Screens as filed in PubChem.
Sampled rows, rich in hits. Any-hit rate of the full collection: about 3.7%.
hERG protect – shields human hERG channel from block by proarrhythmic agents | activation (rescue from dofetilide block), less the hit threshold, % at 10 µM | Q12809 | CHO-hERG, FluxOR thallium flux, dofetilide IC70 present | AID 1511 | 310,000 tested, 0.51% active;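 active means activation above the mean of controls blocked by dofetilide plus 5 SD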;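 further: thallium influx through hERG after potassium depolarization seen as dye fluorescence rise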
KCNQ1 act – potentiates or activates the human KCNQ1 potassium channel; P51787; AID 2648; CHO-K1 KCNQ1, thallium flux FluxOR fluorescence; active compounds read high; B-score at 10 µM; 310,000 tested, 0.35% active;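 active means fluorescence ratio B-score, a plate-corrected score, at least three library SD, with initial intensity B-score within 5 SD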
Target sequence (P51787 whole entry, looked up): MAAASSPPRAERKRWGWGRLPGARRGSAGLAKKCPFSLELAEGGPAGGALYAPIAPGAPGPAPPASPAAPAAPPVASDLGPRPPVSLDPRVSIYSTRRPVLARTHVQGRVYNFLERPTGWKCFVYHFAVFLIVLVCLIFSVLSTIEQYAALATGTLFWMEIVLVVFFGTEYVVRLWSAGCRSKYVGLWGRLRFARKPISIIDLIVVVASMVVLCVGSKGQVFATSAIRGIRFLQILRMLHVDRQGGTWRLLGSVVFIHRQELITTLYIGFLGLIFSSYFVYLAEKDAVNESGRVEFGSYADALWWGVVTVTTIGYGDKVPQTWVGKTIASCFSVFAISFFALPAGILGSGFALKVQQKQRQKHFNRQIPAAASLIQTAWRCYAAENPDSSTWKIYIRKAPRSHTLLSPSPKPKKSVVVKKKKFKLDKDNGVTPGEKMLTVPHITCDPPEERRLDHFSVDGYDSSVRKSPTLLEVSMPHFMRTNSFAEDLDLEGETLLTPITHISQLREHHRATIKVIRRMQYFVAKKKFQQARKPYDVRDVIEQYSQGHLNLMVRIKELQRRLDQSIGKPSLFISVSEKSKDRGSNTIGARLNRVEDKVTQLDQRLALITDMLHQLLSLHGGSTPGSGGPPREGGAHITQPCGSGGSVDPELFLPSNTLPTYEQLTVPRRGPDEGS
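Material: CHO-K1 cells stably expressing KCNQ1. Medium: assay buffer for compound exposure, DMSO matched across wells. Reagent: K+/Tl+ depolarizing stimulus. Compound dosing: single-concentration screen. Times: 37 °C overnight plating, 90-min dark dye load, 20-min compound pretreatment. Technique: FluxOR Tl+ flux fluorescence.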
KCNK3 block – human KCNK3 channel inhibition, primary screen; CHO-KCNK3 thallium flux, FluxOR fluorescence; active compounds read low; B-score at 10 µM; 340,000 tested, 0.84% active; AID 602410;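 active means B-score under library mean minus 4 SD, starting fluorescence ratio at most library mean plus 5 SD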;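 further: more negative B-score means stronger inhibition of thallium flux through KCNK3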
KCNK9 inh – human KCNK9 channel inhibition | 310,000 tested, 1.2% active | HEK293 KCNK9, FluxOR thallium flux fluorescence; active compounds read low | Q9NPC2 | B-score at 10 µM;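 active means ratio B-score over 3 SD below the library mean, with starting fluorescence within 5 SD of its mean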;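 further: negative B-score means less thallium flux so channel inhibition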
Kir21 block – inhibitors of mouse Kir2.1 inward-rectifier potassium channel | P35561 | HEK293-Kir2.1, FluxOR thallium flux fluorescence; active compounds read low | B-score at 10 µM | 310,000 tested, 0.85% active | AID 1672;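 active means fluorescence ratio B-score at or below minus 3 SD of library scores, with starting-brightness B-score within 2 SD, cut at about -4.2 in these data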;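 further: channel flux triggered by added potassium and thallium sulfate stimulus; B-score of peak minus minimum fluorescence over baseline after thallium stimulus; more negative B-score means stronger Kir2.1 block with less thallium influx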
KCNQ1 block – blocks the human KCNQ1 potassium channel; AID 2642; 310,000 tested, 1.3% active; B-score at 10 µM; P51787; CHO-K1 KCNQ1, FluxOR thallium flux fluorescence; active compounds read high;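 active means compounds whose thallium flux B-score, printed positive for inhibition, exceeds three library SD while starting fluorescence stays within three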;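 further: channel opened by potassium depolarization with thallium stimulus after 20 min compound exposure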
KCNK9 inh conf – confirmation of human KCNK9 potassium channel inhibitors; shares compounds with KCNK9 inh; HEK293 KCNK9 cells, FluxOR thallium flux fluorescence; inhibition, % at 10 µM; 4,900 tested, 43% active; AID 492992;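 active means thallium signal inhibited by more than 5 SD of the compound-free buffer control wells, on both duplicate plates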;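 further: 0% = assay buffer control wells without compound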
Kir2-1 spec – mouse Kir2.1 off-target activity of KCNK9 modulators. AID 492993. 4,900 tested, 4% active. Kir2.1 cells, FluxOR thallium flux fluorescence. shares compounds with KCNK9 inh. inhibition, % at 10 µM;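 active means thallium signal drop more than 5 SD beyond the mean of the no-compound control wells, seen in both duplicate plates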;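 further: signal is fluorescence rise after thallium addition divided by baseline fluorescence; plate controls were assay buffer only for no effect and full block by chlorpromazine control for full effect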
KCNK9 uninduced – non-induced cell nonspecific activity of KCNK9 modulators | shares compounds with KCNK9 inh | non-induced KCNK9-HEK293, FluxOR thallium flux | inhibition, % at 10 µM | 4,900 tested, 40% active;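 active means thallium signal drop beyond 5 SD of the untreated control mean, on both duplicate plates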;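 further: plate controls were buffer only IC0 wells for no effect and SID17386958 at its maximal inhibitory level for full effect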
An asterisk follows results filed as active.

What do the screens show for `CCOC(=O)C1CCN(CCCSc2ccc(Cl)cc2)CC1`?
hERG protect: -5; KCNQ1 act: inactive; KCNK3 block: inactive; KCNK9 inh: inactive; Kir21 block: -4.2*; KCNQ1 block: inactive; KCNK9 inh conf: inactive; Kir2-1 spec: inactive; KCNK9 uninduced: inactive

How did COc1cccc(NC(=O)Nc2nc(SC)ns2)c1 do in these assays?
hERG protect: 0; KCNQ1 act: inactive; KCNK3 block: inactive; KCNK9 inh: inactive; Kir21 block: -0.3; KCNQ1 block: inactive

What do the screens show for `Cc1ccc(SCC(=O)N(Cc2nc(-c3ccccc3)no2)C(C)C)cc1`?
hERG protect: -9; KCNQ1 act: inactive; KCNK3 block: inactive; KCNK9 inh: inactive; Kir21 block: 0.01; KCNQ1 block: inactive; KCNK9 inh conf: inactive; Kir2-1 spec: inactive; KCNK9 uninduced: 28%*

How did O=C(NCc1ccccc1)/C(=C/c1ccc(OC(F)F)cc1)c1ccccc1 do in these assays?
hERG protect: -7; KCNQ1 act: inactive; KCNK3 block: inactive; KCNK9 inh: -11*; Kir21 block: 0.29; KCNQ1 block: inactive; KCNK9 inh conf: 40%*; Kir2-1 spec: inactive; KCNK9 uninduced: 50%*

How did CCC(c1nnnn1CCc1ccccc1)N(Cc1ccco1)Cc1cc2cccc(C)c2[nH]c1=O (centres undefined) do in these assays?
hERG protect: -12; KCNQ1 act: inactive; KCNK3 block: inactive; KCNK9 inh: -10*; Kir21 block: -1.7; KCNQ1 block: 7*; KCNK9 inh conf: 33%*; Kir2-1 spec: inactive; KCNK9 uninduced: 30%*

How did Cc1ccc(C)c(N2CCN(C(=O)c3cc(S(=O)(=O)N4CCOCC4)ccc3F)CC2)c1 do in these assays?
hERG protect: -1; KCNQ1 act: inactive; KCNK3 block: inactive; KCNK9 inh: inactive; Kir21 block: 0.02; KCNQ1 block: inactive; KCNK9 inh conf: inactive; Kir2-1 spec: inactive; KCNK9 uninduced: inactive

How did CC(C)c1ccc(-c2csc3ncnc(N4CCN(C)CC4)c23)cc1 do in these assays?
hERG protect: -7; KCNQ1 act: inactive; KCNK3 block: inactive; KCNK9 inh: inactive; Kir21 block: -1.1; KCNQ1 block: inactive

Results for O=C(COC(=O)/C(=C/c1cccs1)c1cccs1)NC(c1ccccc1)c1ccccc1 ?
hERG protect: -10; KCNQ1 act: inactive; KCNK3 block: inactive; KCNK9 inh: -9.1*; Kir21 block: -1.1; KCNQ1 block: inactive; KCNK9 inh conf: 46%*; Kir2-1 spec: inactive; KCNK9 uninduced: inactive

What do the screens show for `COc1ccc(OC)c(CN2CCCC(C(=O)c3ccccc3SC)C2)c1` (centres undefined)?
hERG protect: -13; KCNQ1 act: inactive; KCNK3 block: inactive; KCNK9 inh: inactive; Kir21 block: -1.7; KCNQ1 block: inactive; KCNK9 inh conf: inactive; Kir2-1 spec: inactive; KCNK9 uninduced: inactive

How did C=CCc1ccc(OCCOc2cccc3ccc(C)nc23)c(OC)c1 do in these assays?
hERG protect: -9; KCNQ1 act: inactive; KCNK3 block: inactive; KCNK9 inh: inactive; Kir21 block: -0.1; KCNQ1 block: inactive; KCNK9 inh conf: inactive; Kir2-1 spec: inactive; KCNK9 uninduced: inactive

How did Cc1ccc(NC2CCCN(C(=O)c3cn4cccc(C)c4n3)C2)cc1C (centres undefined) do in these assays?
hERG protect: -5; KCNQ1 act: inactive; KCNK3 block: inactive; KCNK9 inh: inactive; Kir21 block: -0.17; KCNQ1 block: inactive; KCNK9 inh conf: inactive; Kir2-1 spec: inactive; KCNK9 uninduced: inactive

What do the screens show for `Cc1ccc(C)c(CSc2nnc(-c3cccs3)n2Cc2ccco2)c1`?
hERG protect: -13; KCNQ1 act: inactive; KCNK3 block: inactive; KCNK9 inh: -12*; Kir21 block: -5*; KCNQ1 block: inactive; KCNK9 inh conf: 36%*; Kir2-1 spec: 61%*; KCNK9 uninduced: 42%*

What do the screens show for `CCCCCN=C(N)N/N=C/c1c[nH]c2ccc(OC)cc12`?
hERG protect: -31; KCNQ1 act: inactive; KCNK3 block: inactive; KCNK9 inh: -11*; Kir21 block: -9.4; KCNQ1 block: 7*; KCNK9 inh conf: 66%*; Kir2-1 spec: 64%*; KCNK9 uninduced: inactive

Results for CN(C)c1ccc(-c2c(-c3ccc4c(c3)OCO4)noc2-c2ccsc2)cn1 ?
hERG protect: -19; KCNQ1 act: inactive; KCNK3 block: inactive; KCNK9 inh: -8.7*; Kir21 block: -1.4; KCNQ1 block: inactive; KCNK9 inh conf: 50%*; Kir2-1 spec: inactive; KCNK9 uninduced: 47%*

What do the screens show for `Cc1ccc(Sc2nc(-c3ccccc3)nnc2C(F)(F)F)cc1`?
hERG protect: -11; KCNQ1 act: inactive; KCNK3 block: inactive; KCNK9 inh: inactive; Kir21 block: 1.2; KCNQ1 block: inactive; KCNK9 inh conf: inactive; Kir2-1 spec: inactive; KCNK9 uninduced: inactive

How did Cc1ccc(C)c(Oc2cc(NN3CCCCC3)c([N+](=O)[O-])cc2[N+](=O)[O-])c1 do in these assays?
hERG protect: -8; KCNQ1 act: inactive; KCNK3 block: inactive; KCNK9 inh: -11*; Kir21 block: -1.1; KCNQ1 block: inactive; KCNK9 inh conf: 32%*; Kir2-1 spec: inactive; KCNK9 uninduced: inactive

How did Cc1cc(SCC(=O)c2ccc3c(c2)OCO3)nc2ccccc12 do in these assays?
hERG protect: -13; KCNQ1 act: inactive; KCNK3 block: inactive; KCNK9 inh: inactive; Kir21 block: -3.3; KCNQ1 block: inactive

How did Cc1cc(C)cc(C(=O)NC(CC(N)=O)c2ccc(N3CCN(c4ccccc4)CC3)c([N+](=O)[O-])c2)c1 (centres undefined) do in these assays?
hERG protect: -4; KCNQ1 act: inactive; KCNK3 block: inactive; KCNK9 inh: inactive; Kir21 block: 1.3; KCNQ1 block: inactive

How did Fc1ccc2c(c1)Sc1ccc(Cl)cc1CC2N1CCN(CCC2OCCO2)CC1 (centres undefined) do in these assays?
hERG protect: -27; KCNQ1 act: inactive; KCNK3 block: inactive; KCNK9 inh: inactive; Kir21 block: -0.56; KCNQ1 block: inactive; KCNK9 inh conf: inactive; Kir2-1 spec: inactive; KCNK9 uninduced: inactive

How did O=C(CSc1nc2ccccc2c(=O)[nH]1)Nc1ccc(C(=O)O)cc1 do in these assays?
hERG protect: -10; KCNQ1 act: inactive; KCNK3 block: inactive; KCNK9 inh: inactive; Kir21 block: -0.15; KCNQ1 block: inactive

Results for CCN1CCc2[nH]c3ccccc3c2C1 ?
hERG protect: -7; KCNQ1 act: inactive; KCNK3 block: inactive; KCNK9 inh: inactive; Kir21 block: 0.07; KCNQ1 block: inactive
